Our source for the IC50 and MIC values is ChEMBL document CHEMBL4613251, “Meliponamycins: Antimicrobials from Stingless Bee-Associated Streptomyces sp” (J Nat Prod, 2020).

The test system of one test is THP-1. The experiment in a line: Cytotoxicity against human THP1 cells assessed as reduction in cell viability after 120 hrs by alamar blue assay. It counts as cell-based. The settings on record: THP-1, 120 h. Summed up: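 THP-1 cells were seeded at 2 × 10^4/well in RPMI-1640 + 10% FCS with 20 ng/mL PMA and differentiated for 72 h (37 °C, 5% CO2). Serial 2-fold dilutions from 10 mM DMSO stocks were added for 120 h. Alamar Blue was then added for 3 h, and fluorescence was read at ex 536 / em 588 nm as % of untreated control. n = 2 biological replicates; doxorubicin control.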
A general note: Resazurin is reduced to fluorescent resorufin, in cell work by metabolically active cells.

The next test concerns Paenibacillus larvae. Briefly: Antibacterial activity against Paenibacillus larvae ATCC 9545 assessed as reduction in microbial growth by CLSI based broth microdilution method. The class given is functional. In a few lines:
(§1)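 MIC by broth microdilution following CLSI guidelines; strains propagated in ISP-2 medium. Compounds added from a 0.125 mg/mL DMSO stock, highest final concentration 6.9 μg/mL, then serial 2-fold dilutions with DMSO diluted alongside. Tetracycline served as positive control for both strains.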
On the technique in general: In broth dilution the organism is exposed to a series of concentrations in liquid medium.

The test system of the next test is Staphylococcus aureus. The experiment in a line: Antibacterial activity against Staphylococcus aureus INCAS0039 assessed as reduction in microbial growth by CLSI based broth microdilution method. It counts as functional. In a few lines:
as §1

A further test deals with Leishmania infantum. Briefly: Antileishmanial activity against intracellular amastigote stage of Leishmania infantum MHOM/MA/67/ITMAP-263 infected in THP1 cells after 120 hrs by giemsa-staining based inverted microscopic mehod. The settings on record: MHOM/MA/67/ITMAP-263, THP-1, 120 h. It counts as functional, organism-based. Summed up: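 THP-1 monocytes seeded at 2 × 10^4/well and differentiated to macrophages with 20 ng/mL PMA for 72 h (37 °C, 5% CO2). They were then infected with late-stage promastigotes (2 × 10^5/well; promastigotes grown in M199 + 10% FCS, 28 °C). Extracellular parasites were removed after 24 h, and 2-fold serial dilutions from 10 mM DMSO stocks were added for 120 h. Cells were methanol-fixed and Giemsa-stained, and amastigotes per macrophage were counted microscopically as % of untreated control. IC50 from a variable-slope fit; n = 2 biological replicates; miltefosine control.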

As usually defined, the IC50 is the concentration needed to halve the response being measured. `COc1cccc2c1C(=O)c1c(O)c3c(c(O)c1C2=O)C[C@@](O)(C(=O)CO)C[C@@H]3O[C@H]1C[C@H](N)[C@H](O)[C@H](C)O1` [DOXORUBICIN]: the IC50 in the test on THP-1 is 1.8 µM. By MIC is commonly meant the lowest concentration that inhibits growth of the organism. As to `CN(C)[C@@H]1C(O)=C(C(N)=O)C(=O)[C@@]2(O)C(O)=C3C(=O)c4c(O)cccc4[C@@](C)(O)[C@H]3C[C@@H]12` [TETRACYCLINE], the minimal inhibitory concentration (MIC) in the test with Paenibacillus larvae worked out at 7.76 µM; in the test with Staphylococcus aureus, 0.05 µg/mL. Compound `CCCCCCCCCCCCCCCCOP(=O)([O-])OCC[N+](C)(C)C` [MILTEFOSINE] returned an IC50 in the test on Leishmania infantum of 2.4 µM.
